# Experiments:
# [1] = test system: Rattus norvegicus; assay: Concentration of compound in rat kidney after intravenous injection of 20 mg/kg benzyl-penicillin after 1 min; assay type: functional, organism-based; set-up: dose 20 mg/kg
# Procedure, shortened: (§1)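 Male Sprague-Dawley rats (200-250 g), conscious, received 60 µmol/kg (equimolar to 20 mg/kg benzylpenicillin) by tail-vein injection. Benzylpenicillin K was given in water/ethanol/propylene glycol, and the delivery systems in ethanol:propylene glycol 7:3, at 20 mg/mL. Rats were decapitated at set times (4-6 per point), with trunk blood heparinized and brain, kidney, liver and lung frozen. Benzylpenicillin was measured by disk microbioassay (Bacillus subtilis ATCC 6633) after >5-volume sterile-water dilution or homogenization, against matrix calibration curves; assay limit 0.05 µg/mL.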
# [2] = test system: Rattus norvegicus; assay: Concentration of compound in rat kidney after intravenous injection of 20 mg/kg benzyl-penicillin after 20 min; assay type: functional, organism-based; set-up: dose 20 mg/kg; procedure, shortened: as §1
# [3] = test system: Rattus norvegicus; assay: Concentration of compound in rat kidney after intravenous injection of 20 mg/kg benzyl-penicillin after 3 min; assay type: functional, organism-based; set-up: dose 20 mg/kg; procedure, shortened: as §1
# [4] = test system: Rattus norvegicus; assay: Concentration of compound in rat kidney after intravenous injection of 20 mg/kg benzyl-penicillin after 40 min; assay type: functional, organism-based; set-up: dose 20 mg/kg; procedure, shortened: as §1
# [5] = test system: Rattus norvegicus; assay: Concentration of compound in rat kidney after intravenous injection of 20 mg/kg benzyl-penicillin after 5 min; assay type: functional, organism-based; set-up: dose 20 mg/kg; procedure, shortened: as §1
# [6] = test system: Rattus norvegicus; assay: Concentration of compound in rat kidney after intravenous injection of 20 mg/kg benzyl-penicillin after 60 min; assay type: functional, organism-based; set-up: dose 20 mg/kg; procedure, shortened: as §1
# [7] = test system: Rattus norvegicus; assay: Concentration of compound in rat kidney after intravenous injection of 20 mg/kg benzyl-penicillin after 10 min; assay type: functional, organism-based; set-up: dose 20 mg/kg; procedure, shortened: as §1
# [8] = test system: Rattus norvegicus; assay: Concentration of compound in rat liver after intravenous injection of 20 mg/kg benzyl-penicillin after 1 min; assay type: functional, organism-based; set-up: dose 20 mg/kg; procedure, shortened: as §1
# [9] = test system: Rattus norvegicus; assay: Concentration of compound in rat liver after intravenous injection of 20 mg/kg benzyl-penicillin after 10 min; assay type: functional, organism-based; set-up: dose 20 mg/kg; procedure, shortened: as §1
# [10] = test system: Rattus norvegicus; assay: Concentration of compound in rat liver after intravenous injection of 20 mg/kg benzyl-penicillin after 20 min; assay type: functional, organism-based; set-up: dose 20 mg/kg; procedure, shortened: as §1
# [11] = test system: Rattus norvegicus; assay: Concentration of compound in rat liver after intravenous injection of 20 mg/kg benzyl-penicillin after 3 min; assay type: functional, organism-based; set-up: dose 20 mg/kg; procedure, shortened: as §1
# [12] = test system: Rattus norvegicus; assay: Concentration of compound in rat liver after intravenous injection of 20 mg/kg benzyl-penicillin after 40 min; assay type: functional, organism-based; set-up: dose 20 mg/kg; procedure, shortened: as §1
# [13] = test system: Rattus norvegicus; assay: Concentration of compound in rat liver after intravenous injection of 20 mg/kg benzyl-penicillin after 5 min; assay type: functional, organism-based; set-up: dose 20 mg/kg; procedure, shortened: as §1
# [14] = test system: Rattus norvegicus; assay: Concentration of compound in rat blood after intravenous injection of 20 mg/kg benzyl-penicillin after 1 min; assay type: functional, organism-based; set-up: dose 20 mg/kg; procedure, shortened: as §1
# [15] = test system: Rattus norvegicus; assay: Concentration of compound in rat blood after intravenous injection of 20 mg/kg benzyl-penicillin after 10 min; assay type: functional, organism-based; set-up: dose 20 mg/kg; procedure, shortened: as §1
# [16] = test system: Rattus norvegicus; assay: Concentration of compound in rat blood after intravenous injection of 20 mg/kg benzyl-penicillin after 20 min; assay type: functional, organism-based; set-up: dose 20 mg/kg; procedure, shortened: as §1
# [17] = test system: Rattus norvegicus; assay: Concentration of compound in rat blood after intravenous injection of 20 mg/kg benzyl-penicillin after 3 min; assay type: functional, organism-based; set-up: dose 20 mg/kg; procedure, shortened: as §1
# [18] = test system: Rattus norvegicus; assay: Concentration of compound in rat blood after intravenous injection of 20 mg/kg benzyl-penicillin after 40 min; assay type: functional, organism-based; set-up: dose 20 mg/kg; procedure, shortened: as §1
# [19] = test system: Rattus norvegicus; assay: Concentration of compound in rat blood after intravenous injection of 20 mg/kg benzyl-penicillin after 5 min; assay type: functional, organism-based; set-up: dose 20 mg/kg; procedure, shortened: as §1
# [20] = test system: Rattus norvegicus; assay: Concentration of compound in rat blood after intravenous injection of 20 mg/kg benzyl-penicillin after 60 min; assay type: functional, organism-based; set-up: dose 20 mg/kg; procedure, shortened: as §1
# [21] = test system: Rattus norvegicus; assay: Concentration of compound in rat brain after intravenous injection of 20 mg/kg benzyl-penicillin after 1 min; assay type: functional, organism-based; set-up: dose 20 mg/kg; procedure, shortened: as §1
# [22] = test system: Rattus norvegicus; assay: Concentration of compound in rat brain after intravenous injection of 20 mg/kg benzyl-penicillin after 10 min; assay type: functional, organism-based; set-up: dose 20 mg/kg; procedure, shortened: as §1
# [23] = test system: Rattus norvegicus; assay: Concentration of compound in rat brain after intravenous injection of 20 mg/kg benzyl-penicillin after 3 min; assay type: functional, organism-based; set-up: dose 20 mg/kg; procedure, shortened: as §1
# [24] = test system: Rattus norvegicus; assay: Concentration of compound in rat brain after intravenous injection of 20 mg/kg benzyl-penicillin after 5 min; assay type: functional, organism-based; set-up: dose 20 mg/kg; procedure, shortened: as §1
# [25] = test system: Rattus norvegicus; assay: Concentration of compound in rat liver after intravenous injection of 20 mg/kg benzyl-penicillin after 60 min; assay type: functional, organism-based; set-up: dose 20 mg/kg; procedure, shortened: as §1
# [26] = test system: Rattus norvegicus; assay: Concentration of compound in rat lung after intravenous injection of 20 mg/kg benzyl-penicillin after 1 min; assay type: functional, organism-based; set-up: dose 20 mg/kg; procedure, shortened: as §1
# [27] = test system: Rattus norvegicus; assay: Concentration of compound in rat lung after intravenous injection of 20 mg/kg benzyl-penicillin after 10 min; assay type: functional, organism-based; set-up: dose 20 mg/kg; procedure, shortened: as §1
# [28] = test system: Rattus norvegicus; assay: Concentration of compound in rat lung after intravenous injection of 20 mg/kg benzyl-penicillin after 20 min; assay type: functional, organism-based; set-up: dose 20 mg/kg; procedure, shortened: as §1
# [29] = test system: Rattus norvegicus; assay: Concentration of compound in rat lung after intravenous injection of 20 mg/kg benzyl-penicillin after 3 min; assay type: functional, organism-based; set-up: dose 20 mg/kg; procedure, shortened: as §1
# [30] = test system: Rattus norvegicus; assay: Concentration of compound in rat lung after intravenous injection of 20 mg/kg benzyl-penicillin after 40 min; assay type: functional, organism-based; set-up: dose 20 mg/kg; procedure, shortened: as §1
# [31] = test system: Rattus norvegicus; assay: Concentration of compound in rat lung after intravenous injection of 20 mg/kg benzyl-penicillin after 5 min; assay type: functional, organism-based; set-up: dose 20 mg/kg; procedure, shortened: as §1
# [32] = test system: Rattus norvegicus; assay: Concentration of compound in rat lung after intravenous injection of 20 mg/kg benzyl-penicillin after 60 min; assay type: functional, organism-based; set-up: dose 20 mg/kg; procedure, shortened: as §1
# [33] = Half-life for disappearance of compound from rabbit 10% brain homogenate; assay type: ADME, Oryctolagus cuniculus
# Procedure, shortened: (§2)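 Freshly collected whole blood, or 10% w/v brain homogenate in pH 7.4 phosphate buffer (ionic strength 0.15), was prewarmed to 37 °C. Compound was spiked from an 8 mM DMSO stock to 40 µM final. Timed samples were quenched in 8% DMSO/acetonitrile, centrifuged, filtered and analyzed by reversed-phase C8 HPLC with UV detection. K came from linear regression of log peak height versus time, with t1/2 derived from it. Values are mean ± SE of three determinations in different animal samples.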
# [34] = Half-life for disappearance of compound from rat 10% brain homogenate; assay type: ADME; procedure, shortened: as §2
# [35] = organism: Oryctolagus cuniculus; assay: Pseudo first-order rate constant (K) for disappearance of compound from rabbit 10% brain homogenate; assay type: ADME
# Procedure, shortened: (§3)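 Freshly collected whole blood (rat trunk blood; rabbit) or 10% w/v brain homogenate made in pH 7.4 phosphate buffer (μ = 0.15), prewarmed to 37 °C. Compound added from 8 mM DMSO stock to a final 40 μM. Timed 0.3 mL samples were quenched in 8% DMSO/acetonitrile, centrifuged, filtered and analysed by reversed-phase C8 HPLC-UV. K came from linear regression of log peak height versus time; n=3 animal samples.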
# [36] = organism: Rattus norvegicus; assay: Pseudo first-order rate constant (K) for disappearance of compound from rat 10% brain homogenate; assay type: ADME; procedure, shortened: as §3
# [37] = Half-life for disappearance of compound from dog whole blood; assay type: ADME, organism-based, Canis lupus familiaris; procedure, shortened: as §2
# [38] = Half-life for disappearance of compound from human whole blood; assay type: ADME, organism-based; procedure, shortened: as §2
# [39] = Half-life for disappearance of compound from rabbit whole blood; assay type: ADME, organism-based, Oryctolagus cuniculus; procedure, shortened: as §2
# [40] = Half-life for disappearance of compound from rat whole blood; assay type: ADME, organism-based; procedure, shortened: as §2
# [41] = organism: Canis familiaris; assay: Pseudo first-order rate constant (K) for disappearance of compound from dog whole blood; assay type: ADME, organism-based, Canis lupus familiaris; procedure, shortened: as §2
# [42] = organism: Homo sapiens; assay: Pseudo first-order rate constant (K) for disappearance of compound from human whole blood; assay type: ADME, organism-based; procedure, shortened: as §2
# [43] = organism: Oryctolagus cuniculus; assay: Pseudo first-order rate constant (K) for disappearance of compound from rabbit whole blood; assay type: ADME, organism-based; procedure, shortened: as §3
# [44] = Pseudo first-order rate constant (K) for disappearance of compound from rat whole blood; assay type: ADME, tissue-based; procedure, shortened: as §3
structure (smiles),measurement,setting,value
CC1(C)S[C@@H]2[C@H](NC(=O)Cc3ccccc3)C(=O)N2[C@H]1C(=O)O,Concentration,[1],33.6 µg/mL
same,Concentration,[2],20.8 µg/mL
same,Concentration,[3],120 µg/mL
same,Concentration,[4],6.2 µg/mL
same,Concentration,[5],88.5 µg/mL
same,Concentration,[6],1.1 µg/mL
same,Concentration,[7],27.6 µg/mL
same,Concentration,[8],15.1 µg/mL
same,Concentration,[9],17.7 µg/mL
same,Concentration,[10],7.5 µg/mL
same,Concentration,[11],38.9 µg/mL
same,Concentration,[12],2.9 µg/mL
same,Concentration,[13],30.7 µg/mL
same,Concentration,[14],64.6 µg/mL
same,Concentration,[15],8.5 µg/mL
same,Concentration,[16],2.8 µg/mL
same,Concentration,[17],25.2 µg/mL
same,Concentration,[18],1.3 µg/mL
same,Concentration,[19],22.8 µg/mL
same,Concentration,[20],0.4 µg/mL
same,Concentration,[21],2.7 µg/mL
same,Concentration,[22],0.3 µg/mL
same,Concentration,[23],1.3 µg/mL
same,Concentration,[24],0.9 µg/mL
same,Concentration,[25],0.7 µg/mL
same,Concentration,[26],52.5 µg/mL
same,Concentration,[27],9.5 µg/mL
same,Concentration,[28],2.3 µg/mL
same,Concentration,[29],30.3 µg/mL
same,Concentration,[30],1.4 µg/mL
same,Concentration,[31],22.4 µg/mL
same,Concentration,[32],0.7 µg/mL
C[n+]1cccc(C(=O)OCOC(=O)C2N3C(=O)C(NC(=O)Cc4ccccc4)C3SC2(C)C)c1.[I-] (stereo not given),half-life,[33],0.5 min
same,half-life,[34],0.6 min
same,K,[35],1.366 min⁻¹
same,K,[36],0.949 min⁻¹
C[n+]1cccc(C(=O)OCCOC(=O)C2N3C(=O)C(NC(=O)Cc4ccccc4)C3SC2(C)C)c1.[I-] (stereo not given),half-life,[37],11.5 min
same,half-life,[38],6.7 min
same,half-life,[33],16.7 min
same,half-life,[39],2 min
same,half-life,[34],28.2 min
same,half-life,[40],1.6 min
same,K,[41],0.061 min⁻¹
same,K,[42],0.105 min⁻¹
same,K,[35],0.043 min⁻¹
same,K,[43],0.33 min⁻¹
same,K,[36],0.025 min⁻¹
same,K,[44],0.435 min⁻¹
C[n+]1cccc(C(=O)NCCOC(=O)C2N3C(=O)C(NC(=O)Cc4ccccc4)C3SC2(C)C)c1.[I-] (stereo not given),half-life,[37],14.5 min
same,half-life,[38],9.1 min
same,half-life,[33],23.4 min
same,half-life,[39],3 min
same,half-life,[34],92.1 min
same,half-life,[40],1.9 min
same,K,[41],0.048 min⁻¹
same,K,[42],0.078 min⁻¹
same,K,[35],0.03 min⁻¹
same,K,[43],0.23 min⁻¹
same,K,[36],0.008 min⁻¹
same,K,[44],0.362 min⁻¹

# — ChEMBL document CHEMBL1124553, “Brain-specific chemical delivery systems for beta-lactam antibiotics. In vitro and in vivo studies of some dihydropyridine and dihydroisoquinoline derivatives of benzylpenicillin in rats” (J Med Chem, 1989)
